Compound activity from PubChem.
A selection: hits, their analogues and other compounds. The true share with any hit is near 1.9%.
Rin1 Abl inh: blocks binding of human Rin1 to Abl. TR-FRET Rin1/Abl binding, biochemical. inhibition, % at 7.35 µM. 360,000 compounds, 0.4% hits; in the data active = inhibition above about 5%, passing the limit was not always enough
Target sequence (P00519 whole entry, looked up): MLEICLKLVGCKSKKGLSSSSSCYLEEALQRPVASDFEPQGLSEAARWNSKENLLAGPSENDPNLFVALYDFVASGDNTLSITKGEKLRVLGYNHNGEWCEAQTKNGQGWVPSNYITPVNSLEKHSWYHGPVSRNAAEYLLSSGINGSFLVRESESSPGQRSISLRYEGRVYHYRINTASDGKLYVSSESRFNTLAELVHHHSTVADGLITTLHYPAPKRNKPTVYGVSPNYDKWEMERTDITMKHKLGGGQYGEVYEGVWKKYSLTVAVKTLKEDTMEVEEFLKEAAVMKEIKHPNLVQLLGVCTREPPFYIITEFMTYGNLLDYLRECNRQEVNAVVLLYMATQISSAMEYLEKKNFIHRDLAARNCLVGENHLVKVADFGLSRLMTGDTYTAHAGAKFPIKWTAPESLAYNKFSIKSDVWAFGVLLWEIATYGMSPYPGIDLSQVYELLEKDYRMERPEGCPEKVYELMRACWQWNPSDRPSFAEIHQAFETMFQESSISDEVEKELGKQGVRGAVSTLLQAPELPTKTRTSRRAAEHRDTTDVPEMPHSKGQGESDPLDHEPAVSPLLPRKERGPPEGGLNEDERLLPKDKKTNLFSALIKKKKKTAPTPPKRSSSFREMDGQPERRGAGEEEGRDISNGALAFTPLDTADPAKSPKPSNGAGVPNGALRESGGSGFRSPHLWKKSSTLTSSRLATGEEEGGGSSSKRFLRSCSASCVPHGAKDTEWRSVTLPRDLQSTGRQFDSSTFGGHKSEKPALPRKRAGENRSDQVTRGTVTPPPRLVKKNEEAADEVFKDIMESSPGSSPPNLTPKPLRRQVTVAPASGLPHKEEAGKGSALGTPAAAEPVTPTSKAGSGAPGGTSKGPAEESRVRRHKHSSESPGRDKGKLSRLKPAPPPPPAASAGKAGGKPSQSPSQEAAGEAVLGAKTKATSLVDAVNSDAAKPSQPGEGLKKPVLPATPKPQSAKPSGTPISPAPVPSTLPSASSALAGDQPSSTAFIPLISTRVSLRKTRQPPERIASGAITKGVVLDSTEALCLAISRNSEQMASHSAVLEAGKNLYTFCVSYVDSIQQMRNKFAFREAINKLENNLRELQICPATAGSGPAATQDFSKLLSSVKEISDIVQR
Target sequence (Q13671 whole entry, looked up): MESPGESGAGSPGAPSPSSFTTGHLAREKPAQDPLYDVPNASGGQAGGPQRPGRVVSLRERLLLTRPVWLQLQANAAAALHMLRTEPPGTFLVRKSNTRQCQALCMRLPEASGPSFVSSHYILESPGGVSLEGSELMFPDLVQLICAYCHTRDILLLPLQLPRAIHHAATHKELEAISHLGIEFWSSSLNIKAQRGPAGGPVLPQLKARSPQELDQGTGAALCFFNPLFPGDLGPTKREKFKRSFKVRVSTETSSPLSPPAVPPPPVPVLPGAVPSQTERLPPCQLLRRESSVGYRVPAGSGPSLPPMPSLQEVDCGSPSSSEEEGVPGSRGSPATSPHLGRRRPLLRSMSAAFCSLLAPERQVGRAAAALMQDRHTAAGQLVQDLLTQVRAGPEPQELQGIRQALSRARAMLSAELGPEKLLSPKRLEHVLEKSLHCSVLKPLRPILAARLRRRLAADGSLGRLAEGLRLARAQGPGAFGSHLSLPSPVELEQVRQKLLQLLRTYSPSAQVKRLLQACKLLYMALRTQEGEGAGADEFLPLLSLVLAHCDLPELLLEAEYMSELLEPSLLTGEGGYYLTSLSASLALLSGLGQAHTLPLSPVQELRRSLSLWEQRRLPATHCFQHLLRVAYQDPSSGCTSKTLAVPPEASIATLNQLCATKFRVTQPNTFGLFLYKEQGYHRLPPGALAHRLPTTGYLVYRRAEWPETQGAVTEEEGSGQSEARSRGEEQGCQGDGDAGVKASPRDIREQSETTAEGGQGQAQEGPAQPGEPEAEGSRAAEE
SR-BI HDL uptake: blocks mouse SR-BI lipid uptake from DiI-HDL; AID 488896; 320,000 compounds, 0.96% hits; Q61009; inhibition, % at 12.5 µM; ldlA[mSR-BI] CHO cells, DiI-HDL uptake fluorescence, 3 h;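 active = mean replicate inhibition of at least 70% and a set share of replicates each scoring 70 or more; inconclusive = meets just one of the two criteria; inactive = fails both criteria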;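 also: 0% = median of neutral control wells and 100% = median of positive control wells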
SR-BI uptake up: activators of SR-BI mediated HDL lipid uptake | CHO ldlA[mSR-BI] cells, DiI-HDL uptake fluorescence, 3 h; 100 = double the neutral-control signal | activation, % at 12.5 µM | 320,000 compounds, 0.096% hits | AID 504775;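 active = mean replicate activation of at least 60% and every replicate at or above 60%; inconclusive = mean or all-replicate condition met, but not both; inactive = mean below 60% and not all replicates reaching 60%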;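 also: 0% = median plate neutral-control signal and 100% = twice that signal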
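Assay system: CHO ldlA[mSR-BI] cells, LDL receptor-null, SR-BI overexpressing; medium: Ham's F12 with 0.5% BSA, HEPES 25 mM, pH 7.4; also added: DiI-HDL 10 µg/mL; timing: 3 h uptake period with compound, 37 °C; signal: DiI fluorescence, bottom read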
GRK2 aptamer HTS: inhibitors of human GRK2 displacing RNA aptamer; bead flow cytometry, FAM-aptamer displacement from GRK2; AID 488847; inhibition of aptamer binding, % at 10 µM; 330,000 compounds, 0.59% hits;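 active = inhibition of aptamer binding above 40%, roughly 3 SD of noise, on plates passing a quality check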;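 also: median bead fluorescence of bound FAM aptamer so fluorescent compounds give negative values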
Numbers without * were called inactive; i = inactive; ? = inconclusive; . = no result given.

SMILES | Rin1 Abl inh | SR-BI HDL uptake | SR-BI uptake up | GRK2 aptamer HTS
O=[N+]([O-])c1cccc(-c2ccc(/C=N/Nc3nc(N4CCCCC4)nc(N4CCCCC4)n3)o2)c1 | 0.3 | 84.0* | -84.0 | 3.0
O=C(CN1C(=O)NC2(CCCCC2)C1=O)Nc1ccc(N2CCCCC2)cc1 | 1.2 | -13.2 | 13.2 | 0.0
CCN(CC)C(=O)/C(=C/c1ccc2c(c1)OCO2)NC(=O)c1ccc(Br)cc1 | -0.7 | 74.7* | -74.7 | 0.0
COc1ccc(Nc2cc(C(=O)N3CCc4ccccc4C3)c3ccccc3n2)c(OC)c1 | 5.4 | 78.5* | -78.5 | 0.0
COc1cccc(CN(C)CC(=O)Nc2cc3oc4ccccc4c3cc2OC)c1 | -2.8 | 77.5* | -77.5 | 2.0
Cc1cc(NC(=O)c2sc(Nc3ccc(F)c(Cl)c3)nc2N)no1 | -2.7 | 87.0* | -87.0 | 3.0
COc1cc2c(cc1NC(=O)c1ccncc1)oc1ccccc12 | 2.7 | 77.5* | -77.5 | 0.0
COc1ccc(/C=N/NC(=O)c2ccc(COc3ccccc3Cl)o2)c(OC)c1C | 2.8 | 75.9* | -75.9 | 3.0
OC(c1ccccc1)(c1nc(/C=C/c2ccc(C(F)(F)F)cc2)cs1)C(F)(F)F (centres undefined) | -0.5 | . | . | .
COc1ccc(C2(CNC(=O)/C=C\c3ccco3)CCCC2)cc1OC | 7.1 | -1.1 | 1.1 | 48.0*
COCCOC(=O)C1=C(C)NC(=S)NC1/C=C/c1ccccc1 (centres undefined) | -0.7 | 40.0 | -40.0 | 3.0
CC(C)CNC(=O)C1Nc2ccccc2C2C=CCC12 (centres undefined) | 2.7 | -2.2 | 2.2 | 4.0
Cc1cc(Nc2nc3ccccc3nc2Cl)n(-c2ccc([N+](=O)[O-])cc2)n1 | -1.4 | 79.2* | -79.2 | 0.0
CC1(O)CC(c2ccc(Cl)cc2)=NN1C(=O)c1ccc([N+](=O)[O-])cc1 (centres undefined) | 5.8 | 89.1* | -89.1 | 4.0
COc1ccc(C(=O)NN)cc1COc1ccc(Br)cc1 | 2.9 | 97.4* | -97.4 | 1.0
N[C@@H]1CONC1=O | . | . | . | 2.0
COc1ccccc1C(=O)N/C(=C\c1cn(S(=O)(=O)N(C)C)c2ccccc12)C(=O)N1CCN(C)CC1 | -4.0 | . | . | .
COc1ccccc1N1CCN(/N=C/c2ccc([N+](=O)[O-])cc2)CC1 | 0.9 | 30.5 | -30.5 | 1.0
COC(=O)C1=C(C)N(Cc2ccccc2)C(=NCc2ccccc2)N[C@H]1c1cccc(F)c1 | -0.1 | -12.1 | 12.1 | 0.0
O=C(NCc1ccccc1)c1cc(C2COCCN2C(=O)OCCF)on1 (centres undefined) | 1.6 | . | . | .
COC(=O)Cc1nnc(Nc2cccc(C)c2)c2ccccc12 | -4.0 | 11.5 | -11.5 | 3.0
CCCc1cc(N2CCCC2)n2nc(C)c(-c3ccccc3)c2n1 | 2.5 | 78.5* | -78.5 | 2.0
C[C@@H]1[C@H](O)C[C@@]23COC(=O)C2=CCC[C@@H]3[C@@]1(C)CC/C(=C/CO)CO | 9.3 | -13.4 | 13.4 | 1.0
C=CCCC(=O)Nc1nc(C)c(-c2csc(Nc3ccccc3OC)n2)s1 | 2.6 | 70.7* | -70.7 | 0.0
O=C(Nc1cc(Cl)cc(Cl)c1)c1cccc(OC(F)F)c1 | -1.8 | 73.9* | -73.9 | 2.0
SMILES | Rin1 Abl inh | SR-BI HDL uptake | SR-BI uptake up | GRK2 aptamer HTS
CC1(C)CC(=O)C2=C(C1)NC1=C(C(=O)c3ccccc31)C2c1ccccc1 (centres undefined) | -7.6 | -49.2 | 49.2 | 3.0
CCOc1cc(/C=N/NC(=O)c2ccc(CN3CCOCC3)cc2)ccc1OC | -1.7 | 48.1 | -48.1 | 6.0
CCOc1ccc(-c2c(C(=O)N/N=C/c3sccc3C)nnn2-c2nonc2N)cc1 | -1.7 | 86.6* | -86.6 | 6.0
COc1cc(CNc2nc(C)c([N+](=O)[O-])c(C)c2C#N)cc(OC)c1 | -0.5 | 75.8* | -75.8 | 0.0
Cc1cc(NC(=O)/C=C/c2ccccc2Cl)n(-c2nc3ccccc3[nH]2)n1 | 0.9 | 95.5* | -95.5 | 1.0
CN(C)S(=O)(=O)c1cccc(C(=O)Nc2cc(Cl)cc(Cl)c2)c1 | -2.0 | 73.2* | -73.2 | 1.0
CCCCNC(=O)C1(C)CCCCN1C(=O)c1c(C)noc1C (centres undefined) | 1.9 | . | . | .
C=CCCC(=O)Nc1nc(C)c(-c2csc(Nc3cc(Cl)ccc3OC)n2)s1 | 1.1 | 86.9* | -86.9 | 0.0
CCc1cc2c(COC(=O)c3cc(S(=O)(=O)N4CCOCC4)ccc3F)cc(=O)oc2cc1O | -5.3 | 77.5* | -77.5 | 1.0
Nc1ncnc2c1ncn2[C@@H]1O[C@H](C(=O)N[C@H]2c3ccccc3C[C@H]2O)[C@@H](O)[C@H]1O | 2.2 | . | . | .
Cc1ccc(Nc2nnc(-c3ccc(N4CCOCC4)c([N+](=O)[O-])c3)c3ccccc23)cc1 | -0.8 | 68.7 | -68.7 | 0.0
O=C(CN1C(=O)NC2(CCCCCC2)C1=O)N1CCN(c2ccccc2)CC1 | 0.1 | 12.3 | -12.3 | 0.0
COCOc1ccc(-c2ncc(OC)nc2NC(=O)c2cc(C)oc2C)cc1 | 1.6 | . | . | .
Cc1[nH]c(C(=O)N/N=C/c2ccc(N(C)C)cc2)c(C)c1C(=O)N/N=C/c1ccc(N(C)C)cc1 | 1.1 | 87.0* | -87.0 | 0.0
Cn1cc(CNCC2CCCO2)c(-c2ccc(Oc3ccccc3)cc2)n1 (centres undefined) | 3.5 | -23.8 | 23.8 | 0.0
COc1ccc(-c2[nH]c(-c3ccc(SC)cc3)nc2SCC(=O)Nc2nccs2)cc1 | -0.3 | 87.2* | -87.2 | 0.0
CC(C)CC1Nc2ncnc(N3CCN(c4ccccn4)CC3)c2N(Cc2ccccc2)C1=O (centres undefined) | 3.7 | -21.0 | 21.0 | 0.0
COc1cccc(/C=N/NC(=O)c2ccc(-c3ccccc3)cc2)c1O | -1.8 | 123.2* | -123.2 | 0.0
COc1ccccc1CNC(=O)c1cc(S(=O)(=O)N2CCOCC2)cn1C | -1.4 | -30.0 | 30.1 | 0.0
CC1(C)Cc2ccccc2-c2nnc(-c3ccccc3)n21 | -0.1 | -8.6 | 8.6 | 0.0
CC(C)c1ccc2c(c1)C1(NN=C(c3ccccc3)S1)C(=O)N2 (centres undefined) | -2.2 | 106.2* | -106.1 | 0.0
O=C(Nc1ccc(F)c(Cl)c1)Nc1csc2ccccc12 | -4.3 | 87.2* | -87.2 | .
COCC(=O)Nc1ccc2c(c1)[C@@H]1C[C@H](CC(=O)OC)O[C@@H](CO)[C@@H]1O2 | -0.3 | . | . | .
CCOC(=O)COc1ccccc1/C=C\[N+](=O)[O-] | 2.2 | -28.4 | 28.4 | 0.0
COc1ccc(/C=N/NC(=O)c2ccc(COc3ccccc3Cl)o2)cc1 | 3.3 | -2.8 | 2.8 | 0.0
CN(Cc1cccnc1)C(=O)c1ccc(Cl)c(NS(=O)(=O)c2ccc(F)cc2)c1 | 1.6 | -24.8 | 24.7 | .
COCCCNC(=O)CN(c1cccc(Cl)c1)S(C)(=O)=O | 1.4 | i | 526.9* | 4.0
COc1ccccc1N1C(=N)S/C(=C\c2ccc(-c3ccccc3C(=O)O)o2)C1=O | 0.2 | -38.4 | 38.4 | 44.0*
COCCn1c(=NC(=O)/C=C/c2cccs2)sc2cc(NC(C)=O)ccc21 | -3.7 | 72.2* | -72.2 | 0.0
CC(=O)c1c(C(C)=O)c(C)n(-c2nc(-c3ccc(C)c(C)c3)c(C)s2)c1C | -2.2 | 76.4* | -76.4 | 2.0
